Measured values from ChEMBL document CHEMBL1926550, “Synthesis and antibacterial activity of naphthyridone derivatives containing mono/difluoro-methyloxime pyrrolidine scaffolds” (2012).
Values after ≈ are worked out from the molar mass of the structure shown.

Tests used:
Type in all cases: functional
Escherichia coli [1] = assay: Antibacterial activity against Escherichia coli 10-1 after 18 hrs by two fold serial dilution method; details: 10-1, 18 h
Outline: (§1)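 Agar two-fold serial dilution in melted Mueller-Hinton agar, final concentrations 128 down to 0.008 μg/mL. Plates inoculated with 10⁴ cfu and incubated at 35 °C for 18 h. MIC taken as the lowest concentration giving no visible growth on the plate.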

Escherichia coli [2] = assay: Antibacterial activity against Escherichia coli 10-2 after 18 hrs by two fold serial dilution method; details: 10-2, 18 h; outline: as §1
Escherichia coli [3] = assay: Antibacterial activity against Escherichia coli 10-3 after 18 hrs by two fold serial dilution method; details: 10-3, 18 h; outline: as §1
Klebsiella pneumoniae [4] = assay: Antibacterial activity against Klebsiella pneumoniae 09-2 after 18 hrs by two fold serial dilution method; details: 09-2, 18 h; outline: as §1
Klebsiella pneumoniae [5] = assay: Antibacterial activity against Klebsiella pneumoniae 10-1 after 18 hrs by two fold serial dilution method; details: 10-1, 18 h; outline: as §1
Klebsiella pneumoniae [6] = assay: Antibacterial activity against Klebsiella pneumoniae 10-3 after 18 hrs by two fold serial dilution method; details: 10-3, 18 h; outline: as §1
Pseudomonas aeruginosa [7] = assay: Antibacterial activity against Pseudomonas aeruginosa ATCC 27853 after 18 hrs by two fold serial dilution method; details: ATCC 27853, 18 h; outline: as §1
Pseudomonas aeruginosa [8] = assay: Antibacterial activity against Pseudomonas aeruginosa 10-1 after 18 hrs by two fold serial dilution method; details: 10-1, 18 h; outline: as §1
Pseudomonas aeruginosa [9] = assay: Antibacterial activity against Pseudomonas aeruginosa 10-2 after 18 hrs by two fold serial dilution method; details: 10-2, 18 h; outline: as §1
Pseudomonas aeruginosa [10] = assay: Antibacterial activity against Pseudomonas aeruginosa 10-3 after 18 hrs by two fold serial dilution method; details: 10-3, 18 h; outline: as §1
[11] = test system: Staphylococcus epidermidis; assay: Antibacterial activity against methicillin-resistant Staphylococcus epidermidis 10-4 after 18 hrs by two fold serial dilution method; details: 10-4, 18 h
Outline: (§2)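 Agar two-fold serial dilution in melted Mueller-Hinton agar, 128 to 0.008 μg/mL. Plates inoculated with 10⁴ cfu, incubated 35 °C for 18 h. MIC taken as lowest concentration giving no visible growth on the plate.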

Staphylococcus aureus [12] = assay: Antibacterial activity against methicillin-resistant Staphylococcus aureus 10-2 infected KM mouse systemic infection model assessed as decrease in mouse mortality administered orally twice after 1 and 4 hrs post infection measured up to 7 days; details: 10-2, po
Outline: (§3)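 Strains grown on MH agar at 35 °C for 18 h, suspended in gastric mucin. Male KM mice (19–21 g), groups of 10, infected intraperitoneally with 0.5 mL at 5–10× MLD. Four oral dose levels per drug at 1 and 4 h post infection. Mortality followed 7 days; ED50 with 95% confidence limits by Bliss method.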

[13] = test system: Staphylococcus epidermidis; assay: Antibacterial activity against methicillin-resistant Staphylococcus epidermidis 10-4 infected KM mouse systemic infection model assessed as decrease in mouse mortality administered orally twice after 1 and 4 hrs post infection measured up to 7 days; details: 10-4, po; outline: as §3
Escherichia coli [14] = assay: Antibacterial activity against Escherichia coli 10-2 infected KM mouse systemic infection model assessed as decrease in mouse mortality administered orally twice after 1 and 4 hrs post infection measured up to 7 days; details: 10-2, po; outline: as §3
Klebsiella pneumoniae [15] = assay: Antibacterial activity against Klebsiella pneumoniae 10-3 infected KM mouse systemic infection model assessed as decrease in mouse mortality administered orally twice after 1 and 4 hrs post infection measured up to 7 days; details: 10-3, po; outline: as §3
Pseudomonas aeruginosa [16] = assay: Antibacterial activity against Pseudomonas aeruginosa 10-1 infected KM mouse systemic infection model assessed as decrease in mouse mortality administered orally twice after 1 and 4 hrs post infection measured up to 7 days; details: 10-1, po; outline: as §3
Enterococcus faecium [17] = assay: Antibacterial activity against Enterococcus faecium 09-1 after 18 hrs by two fold serial dilution method; details: 09-1, 18 h; outline: as §1
Staphylococcus aureus [18] = assay: Antibacterial activity against Staphylococcus aureus ATCC 25923 after 18 hrs by two fold serial dilution method; details: ATCC 25923, 18 h; outline: as §1
Staphylococcus aureus [19] = assay: Antibacterial activity against methicillin-resistant Staphylococcus aureus 10-1 after 18 hrs by two fold serial dilution method; details: 10-1, 18 h; outline: as §2
Staphylococcus aureus [20] = assay: Antibacterial activity against methicillin-resistant Staphylococcus aureus 10-2 after 18 hrs by two fold serial dilution method; details: 10-2, 18 h; outline: as §2
Staphylococcus aureus [21] = assay: Antibacterial activity against methicillin-resistant Staphylococcus aureus 10-3 after 18 hrs by two fold serial dilution method; details: 10-3, 18 h; outline: as §2
Staphylococcus aureus [22] = assay: Antibacterial activity against methicillin-resistant Staphylococcus aureus 10-4 after 18 hrs by two fold serial dilution method; details: 10-4, 18 h; outline: as §2
Staphylococcus aureus [23] = assay: Antibacterial activity against methicillin-sensitive Staphylococcus aureus 10-1 after 18 hrs by two fold serial dilution method; details: 10-1, 18 h; outline: as §1
Staphylococcus aureus [24] = assay: Antibacterial activity against methicillin-sensitive Staphylococcus aureus 10-2 after 18 hrs by two fold serial dilution method; details: 10-2, 18 h; outline: as §1
Staphylococcus aureus [25] = assay: Antibacterial activity against methicillin-sensitive Staphylococcus aureus 10-3 after 18 hrs by two fold serial dilution method; details: 10-3, 18 h; outline: as §1
Staphylococcus aureus [26] = assay: Antibacterial activity against methicillin-sensitive Staphylococcus aureus 10-4 after 18 hrs by two fold serial dilution method; details: 10-4, 18 h; outline: as §1
Staphylococcus aureus [27] = assay: Antibacterial activity against methicillin-sensitive Staphylococcus aureus 10-5 after 18 hrs by two fold serial dilution method; details: 10-5, 18 h; outline: as §1
Staphylococcus aureus [28] = assay: Antibacterial activity against methicillin-sensitive Staphylococcus aureus 10-6 after 18 hrs by two fold serial dilution method; details: 10-6, 18 h; outline: as §1
[29] = test system: Staphylococcus epidermidis; assay: Antibacterial activity against methicillin-resistant Staphylococcus epidermidis 10-1 after 18 hrs by two fold serial dilution method; details: 10-1, 18 h; outline: as §2
[30] = test system: Staphylococcus epidermidis; assay: Antibacterial activity against methicillin-resistant Staphylococcus epidermidis 10-2 after 18 hrs by two fold serial dilution method; details: 10-2, 18 h; outline: as §2
[31] = test system: Staphylococcus epidermidis; assay: Antibacterial activity against methicillin-sensitive Staphylococcus epidermidis 10-1 after 18 hrs by two fold serial dilution method; details: 10-1, 18 h; outline: as §1
[32] = test system: Staphylococcus epidermidis; assay: Antibacterial activity against methicillin-sensitive Staphylococcus epidermidis 10-2 after 18 hrs by two fold serial dilution method; details: 10-2, 18 h; outline: as §1
Streptococcus pneumoniae = assay: Antibacterial activity against Streptococcus pneumoniae 10-1 after 18 hrs by two fold serial dilution method; details: 10-1, 18 h; outline: as §1
Enterococcus faecium [33] = assay: Antibacterial activity against Enterococcus faecium 09-2 after 18 hrs by two fold serial dilution method; details: 09-2, 18 h; outline: as §1
Enterococcus faecium [34] = assay: Antibacterial activity against Enterococcus faecium 09-3 after 18 hrs by two fold serial dilution method; details: 09-3, 18 h; outline: as §1
Enterococcus faecium [35] = assay: Antibacterial activity against Enterococcus faecium 09-4 after 18 hrs by two fold serial dilution method; details: 09-4, 18 h; outline: as §1
Enterococcus faecium [36] = assay: Antibacterial activity against Enterococcus faecium 09-5 after 18 hrs by two fold serial dilution method; details: 09-5, 18 h; outline: as §1
Enterococcus faecium [37] = assay: Antibacterial activity against Enterococcus faecium 09-6 after 18 hrs by two fold serial dilution method; details: 09-6, 18 h; outline: as §1
Enterococcus faecalis [38] = assay: Antibacterial activity against Enterococcus faecalis 09-1 after 18 hrs by two fold serial dilution method; details: 09-1, 18 h; outline: as §1
Enterococcus faecalis [39] = assay: Antibacterial activity against Enterococcus faecalis 09-2 after 18 hrs by two fold serial dilution method; details: 09-2, 18 h; outline: as §1
Escherichia coli [40] = assay: Antibacterial activity against Escherichia coli ATCC 25922 after 18 hrs by two fold serial dilution method; details: ATCC 25922, 18 h; outline: as §1
Escherichia coli [41] = assay: Antibacterial activity against Escherichia coli 09-1 after 18 hrs by two fold serial dilution method; details: 09-1, 18 h; outline: as §1
Escherichia coli [42] = assay: Antibacterial activity against Escherichia coli 09-2 after 18 hrs by two fold serial dilution method; details: 09-2, 18 h; outline: as §1
Escherichia coli [43] = assay: Antibacterial activity against Escherichia coli 09-3 after 18 hrs by two fold serial dilution method; details: 09-3, 18 h; outline: as §1

SMILES: CO/N=C1\CN(c2nc3c(cc2F)c(=O)c(C(=O)O)cn3C2CC2)CC1CN (centres undefined) [GEMIFLOXACIN]
- MIC (Escherichia coli [1]): 16 µg/mL (≈ 41.1 µM)
- MIC (Escherichia coli [2]): 0.25 µg/mL (≈ 0.642 µM)
- MIC (Escherichia coli [3]): 4 µg/mL (≈ 10.3 µM)
- MIC (Klebsiella pneumoniae [4]): 16 µg/mL (≈ 41.1 µM)
- MIC (Klebsiella pneumoniae [5]): 0.015 µg/mL (≈ 0.0385 µM)
- MIC (Klebsiella pneumoniae [6]): 0.5 µg/mL (≈ 1.28 µM)
- MIC (Pseudomonas aeruginosa [7]): 0.5 µg/mL (≈ 1.28 µM)
- MIC (Pseudomonas aeruginosa [8]): 0.25 µg/mL (≈ 0.642 µM)
- MIC (Pseudomonas aeruginosa [9]): 16 µg/mL (≈ 41.1 µM)
- MIC (Pseudomonas aeruginosa [10]): 2 µg/mL (≈ 5.14 µM)
- MIC [11]: 4 µg/mL (≈ 10.3 µM)
- ED50 (Staphylococcus aureus [12]): 14.9 mg/kg
- ED50 [13]: 24 mg/kg
- ED50 (Escherichia coli [14]): 6.86 mg/kg
- ED50 (Klebsiella pneumoniae [15]): 108 mg/kg
- ED50 (Pseudomonas aeruginosa [16]): 129 mg/kg
- MIC (Enterococcus faecium [17]): 16 µg/mL (≈ 41.1 µM)
- MIC (Staphylococcus aureus [18]): 0.008 µg/mL (≈ 0.0205 µM)
- MIC (Staphylococcus aureus [19]): 16 µg/mL (≈ 41.1 µM)
- MIC (Staphylococcus aureus [20]): 0.5 µg/mL (≈ 1.28 µM)
- MIC (Staphylococcus aureus [21]): 16 µg/mL (≈ 41.1 µM)
- MIC (Staphylococcus aureus [22]): 16 µg/mL (≈ 41.1 µM)
- MIC (Staphylococcus aureus [23]): 0.008 µg/mL (≈ 0.0205 µM)
- MIC (Staphylococcus aureus [24]): 2 µg/mL (≈ 5.14 µM)
- MIC (Staphylococcus aureus [25]): 0.06 µg/mL (≈ 0.154 µM)
- MIC (Staphylococcus aureus [26]): 0.015 µg/mL (≈ 0.0385 µM)
- MIC (Staphylococcus aureus [27]): 0.5 µg/mL (≈ 1.28 µM)
- MIC (Staphylococcus aureus [28]): 0.008 µg/mL (≈ 0.0205 µM)
- MIC [29]: 0.25 µg/mL (≈ 0.642 µM)
- MIC [30]: 0.5 µg/mL (≈ 1.28 µM)
- MIC [31]: 2 µg/mL (≈ 5.14 µM)
- MIC [32]: 16 µg/mL (≈ 41.1 µM)
- MIC (Streptococcus pneumoniae): 0.015 µg/mL (≈ 0.0385 µM)
- MIC (Enterococcus faecium [33]): 16 µg/mL (≈ 41.1 µM)
- MIC (Enterococcus faecium [34]): 4 µg/mL (≈ 10.3 µM)
- MIC (Enterococcus faecium [35]): 0.03 µg/mL (≈ 0.077 µM)
- MIC (Enterococcus faecium [36]): 16 µg/mL (≈ 41.1 µM)
- MIC (Enterococcus faecium [37]): 0.03 µg/mL (≈ 0.077 µM)
- MIC (Enterococcus faecalis [38]): 2 µg/mL (≈ 5.14 µM)
- MIC (Enterococcus faecalis [39]): 4 µg/mL (≈ 10.3 µM)
- MIC (Escherichia coli [40]): 0.008 µg/mL (≈ 0.0205 µM)
- MIC (Escherichia coli [41]): 16 µg/mL (≈ 41.1 µM)
- MIC (Escherichia coli [42]): 32 µg/mL (≈ 82.2 µM)
- MIC (Escherichia coli [43]): 16 µg/mL (≈ 41.1 µM)
